RGS4 inh – RGS4 inhibitors, primary screen, cell-based, HEK293 M3R inducible RGS4, calcium flux; AID 463165, 2010; B-score at 10 µM; Fluo-4 calcium flux; active compounds read high; triggered by carbachol at its EC20; 310,000 tested, 0.45% active; Regulator of G-protein signaling 4 (Homo sapiens), P49798;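 active means B-score, a plate-corrected calcium signal, over three deviations above library mean, with baseline fluorescence within five deviations of library mean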;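 further: RGS4 expression induced by doxycycline in cells with stable M3 receptor; B-score is computed from the integrated fluorescence ratio over baseline after carbachol; higher B-score means a larger calcium signal and so more RGS4 inhibition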
Target sequence (P49798 whole entry, looked up): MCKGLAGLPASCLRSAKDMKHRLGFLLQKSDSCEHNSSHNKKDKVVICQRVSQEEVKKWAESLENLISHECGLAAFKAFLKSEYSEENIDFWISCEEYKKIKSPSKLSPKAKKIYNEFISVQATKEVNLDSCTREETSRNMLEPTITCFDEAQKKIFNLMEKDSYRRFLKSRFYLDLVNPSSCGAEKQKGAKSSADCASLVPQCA
MrgX1 antagonist – antagonists of human MrgX1 receptor, primary screen, HEK293 cells, Fluo-4 calcium flux; Mas-related G-protein coupled receptor member X1 (Homo sapiens), Q96LB2; BAM8-22 antagonism; active compounds read low; B-score at 10 µM; 310,000 tested, 1.3% active;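 active means calcium-response B-score plate-corrected more than 3 library SD below zero, starting fluorescence within 5 deviations, no agonist response on first addition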;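 further: peak minus trough fluorescence over baseline after final BAM8-22 challenge near maximal dose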
Target sequence (Q96LB2 whole entry, looked up): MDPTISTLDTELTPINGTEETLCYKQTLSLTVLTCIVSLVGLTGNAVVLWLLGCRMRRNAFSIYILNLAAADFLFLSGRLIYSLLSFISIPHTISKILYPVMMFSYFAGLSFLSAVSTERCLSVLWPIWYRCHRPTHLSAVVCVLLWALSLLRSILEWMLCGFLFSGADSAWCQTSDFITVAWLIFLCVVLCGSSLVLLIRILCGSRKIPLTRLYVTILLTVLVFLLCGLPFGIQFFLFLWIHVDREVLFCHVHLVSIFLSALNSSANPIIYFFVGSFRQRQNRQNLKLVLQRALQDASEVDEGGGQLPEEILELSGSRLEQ
MrgX1 ag – agonists of human MrgX1 receptor, primary screen, HEK293 cells, Fluo-4 calcium flux; Fluo-4 calcium fluorescence, agonist mode; active compounds read high; B-score at 10 µM; 310,000 tested, 0.44% active; Mas-related G-protein coupled receptor member X1 (Homo sapiens), Q96LB2;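 active means calcium response B-score plate-corrected fluorescence ratio at least 3 library SD, with starting fluorescence B-score inside 5 SD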
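Test system: Stable human MrgX1 HEK293 cell line | Schedule: Overnight plating before 1 h dye loading | Read-out basis: Baseline-normalised fluorescence change ratio, B-scored | Detection: Kinetic calcium dye fluorescence, Fluo-4 NW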
RGS4 act – RGS4 potentiators or activators, primary screen, cell-based, HEK293 M3R inducible RGS4, calcium flux. carbachol calcium flux Fluo4; active compounds read low. B-score at 10 µM. 310,000 tested, 0.92% active. AID 463111, 2010;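 active means B-score of the integrated calcium signal more than 4 SD below the library mean, with starting fluorescence not abnormally high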;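 further: negative B-score means reduced calcium response which marks RGS4 activation or potentiation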
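Material: M3R-expressing HEK293 line, RGS4 induced by doxycycline | Schedule: Overnight RGS4 induction, 30 min dye load 37 °C, 20 min compound RT | Measured by: Fluo4 fluorescence kinetic imaging of calcium | Read-out: Integrated calcium ratio converted to B score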
MrgX1 PAM – positive allosteric modulators of MrgX1, primary screen, HEK293 cells, Fluo-4 calcium flux. 310,000 tested, 0.63% active. FDSS; active compounds read high. B-score at 10 µM;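 active means plate-corrected calcium response at least 3 library SD above typical, normal starting fluorescence, not activating the receptor alone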;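 further: compound read alongside a low EC10 to EC30 dose of BAM8-22 agonist; peak minus trough fluorescence over baseline measured at the second addition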
Large screens that a line does not name were inactive. An excerpt weighted towards active compounds, which were near 3.5% of everything screened.

COc1ccc(/C=N/NC(=S)Nc2ccccc2[N+](=O)[O-])cc1O	MrgX1 PAM 6.8
CSCCC(NC(=O)c1ccco1)C(=O)OCc1cc([N+](=O)[O-])cc2c1OCOC2 (stereo not drawn)	MrgX1 ag 28.4
NC(=S)NN=C1C2CC3CC(C2)CC1C3	MrgX1 PAM 8.6
O=C(CSCc1ccc([N+](=O)[O-])cc1)Nc1ccccc1C(=O)O	none
O=C(COC(=O)c1c2ccccc2cc2ccccc12)Nc1ncc(C(F)(F)F)cc1Cl	RGS4 act -6.95
COc1cccc(C(=O)Nc2cc(OC)ccc2NC(=O)c2ccco2)c1	none
CN1CCCN(C(=O)c2cc(-c3ccc(Cl)c(Cl)c3Cl)nc3ccccc23)CC1	MrgX1 ag 40.7
Cc1ccc(C2C=C(c3ccccc3OC(F)F)Nc3ncnn32)cc1 (stereo not drawn)	none
Nn1c(-c2cccs2)nc2sc3c(c2c1=O)CCCC3	none
O=C(Nc1ccc2c(c1)OCO2)c1cc(-c2cccnc2)nc2ccccc12	none
CC(C)Oc1ccc(S(=O)(=O)N2CCOCC2)cc1NC(=O)c1cc([N+](=O)[O-])ccc1N1CCOCC1	none
Cc1ccc(C(=O)OC(C)CN2C(C)CCCC2C)cc1 (stereo not drawn)	none
O=[N+]([O-])c1ccc2nc(NS(=O)(=O)c3ccccc3[N+](=O)[O-])sc2c1	MrgX1 PAM 10
O=C(/C=C/c1ccccc1)Nc1ccc2c(c1)OCCO2	MrgX1 antagonist -4.58
COc1ccccc1CCn1cnc2c3cc(C)ccc3n(C)c2c1=O	RGS4 act -7.05
COc1cccc(CN(C)C(=O)Cc2c[nH]c3ccccc23)c1	none
COCCN(CCOC)C(=O)COC(=O)c1cc([N+](=O)[O-])ccc1Cl	none
NNC(=O)c1n[nH]c2c1CC(C1CCCCC1)CC2 (stereo not drawn)	none (no result: RGS4 inh, RGS4 act)
Cn1c(=O)c([N+](=O)[O-])c(N2CCN(Cc3ccc4c(c3)OCO4)CC2)c2ccccc21	RGS4 act -7.3
C/C(=N\OC(=O)c1ccc(F)cc1)c1ccc(F)c(F)c1	none
O=C(NCC(c1ccco1)N1CCOCC1)c1c(F)cccc1F (stereo not drawn)	none
CCC(=NCc1ccc(Cl)c(Cl)c1)c1nc(-c2ccco2)oc1O	RGS4 act -7.1
Cn1cccc1CC(=O)N/N=C/c1ccc(Cl)cc1	MrgX1 PAM 10.9
CC(C)Oc1ccc(-c2nn(-c3ccccc3)cc2/C=c2\sc3ncnn3c2=O)cc1	MrgX1 ag 47.2 (no result: RGS4 inh, RGS4 act)
CCC(CC)C1C(C#N)=C(N)Oc2cc(C)oc(=O)c21 (stereo not drawn)	none
CC1CCC(C(C)C)C(OC(=O)Cn2c(-c3ccc(F)cc3)[n+](C)c3ccccc32)C1 (stereo not drawn)	MrgX1 antagonist -5.8 (no result: RGS4 inh, RGS4 act)
CCOc1ccc(N2C=Nc3ccc(OCC)cc3C2)cc1	none
Cc1ccc(NC(=O)Cn2cc3c(n2)CCC(C)C3)cc1 (stereo not drawn)	none
O=C(Cc1ccccc1)NNC(=S)NC(=O)c1cccs1	MrgX1 ag 60
O=C(O)C(NS(=O)(=O)c1ccc(F)cc1)c1ccccc1 (stereo not drawn)	none
COc1ccc(CCNC(=O)c2ccc(CN3CCC(Cc4ccccc4)CC3)cc2)cc1OC	MrgX1 antagonist -5.22
O=c1oc2ccccc2nc1/C=C(O)/C=C\c1ccccc1	MrgX1 PAM 8.6
Cc1ccc(N2C(=O)C3NN=C(C(=O)OCc4ccccc4)C3C2=O)cc1 (stereo not drawn)	none
CCN(CC)CCNC(=O)C(=O)Nc1ccc2c(c1)N(S(=O)(=O)c1cccs1)CCC2	none
CCCCC(CC)CN=C(N)NC(N)=NCCCCCCN=C(N)NC(N)=NCC(CC)CCCC (stereo not drawn)	MrgX1 ag 170 (no result: RGS4 inh, RGS4 act)
CC1CCN(CC(=O)Nc2ccc(N3CCCCCC3)cc2)CC1	RGS4 act -7
Cc1cccc(-c2nnc(-c3cccc(NC(=O)Cc4cccs4)c3)o2)c1	RGS4 act -7.4
COc1ccc(CCNC(=O)CSc2nc3ncccc3[nH]2)c(OC)c1	none
Cc1ccc(NC(=O)COC(=O)/C=C/c2c(C)nn(-c3ccc(F)cc3)c2Cl)cc1F	MrgX1 antagonist -5.4
Cc1cccc(OCc2n(CC(=O)OC3CC(C)CCC3C(C)C)c3ccccc3[n+]2C)c1 (stereo not drawn)	MrgX1 antagonist -9.6, RGS4 act -12
O=C(Nc1nc2ccccc2s1)C1CCN(S(=O)(=O)c2cc([N+](=O)[O-])ccc2Cl)CC1	MrgX1 antagonist -5.32
CCOP(=O)(c1ccccc1)c1nc(-c2ccc(F)cc2)oc1N1CCCCC1 (stereo not drawn)	MrgX1 ag 38
O=C(NC1CCCCC1)C1COc2ccccc2O1 (stereo not drawn)	RGS4 act -7.56
COc1ccc(-c2csc(NC(=O)c3ccc(C(C)(C)C)cc3)c2C(=O)O)cc1	MrgX1 PAM 14.3
CCn1ncc(/C=C/C(=O)NCc2cn(C)nc2C)c1C	MrgX1 antagonist -4.75
O=C(c1ccc(NC(=S)NCc2ccco2)cc1)N1CCCCC1	none
C/C(CCC(C)C)=N\Nc1cc(C)c2ccccc2n1	MrgX1 PAM 9.96
O=C(NCCCO)c1ccc2[nH]c3c(c2c1)CCCC3	none
O=C(COC(=O)c1ccc2[nH]c3c(c2c1)CCCC3)Nc1ccccc1Cl	none
O=C(O)c1ccc2c(=O)[nH]c(CCl)nc2c1	none
COc1ccc(NC(=O)CSc2nnc(NC(=O)C3CCC3)s2)c(OC)c1	none
CCCCNc1c(-c2ccc(OC)c(SC3CCCCC3)c2)nc2cnccn12	RGS4 act -10
CCOC(=O)Cc1nn(Cc2nc(-c3ccc(C)cc3)cs2)c(=O)c2ccccc12	none
O=C(NCCc1ccccc1)C(c1cccs1)N(C(=O)c1csnn1)C1CC1 (stereo not drawn)	none

Screening data: PubChem, Johns Hopkins Ion Channel Center
